In ChEMBL document CHEMBL3808338, “Combined inhibition of the EGFR/AKT pathways by a novel conjugate of quinazoline with isothiocyanate” (Eur J Med Chem, 2016):
Calls of active or inactive are those of the source. The rule behind the calls is not given here.

Legend:
A-431 [1] = experiment: Induction of apoptosis in human A431 cells assessed as DNA fragmentation at 2 uM after 24 hrs by ELISA analysis; type: functional
In short: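 A431 cells seeded at 5x10³ cells/well, then exposed to compound for 24 h at 37°C, 5% CO₂. Nucleosomal DNA fragmentation in lysate supernatants quantified by sandwich ELISA with anti-histone-biotin and anti-DNA-peroxidase antibodies and ABTS substrate (20 min), read at 405 nm. Expressed as fold increase, treated over untreated absorbance.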

A-431 [2] = experiment: Antiproliferative activity against human A431 cells assessed as cell growth inhibition after 72 hrs by MTT assay; type: functional, cell-based; conditions: A-431, 72 h
In short: (§1)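 A431 or HaCaT cells seeded at 1x10⁴ cells/well, incubated 24 h, then exposed to 0.03-30 µM for 72 h at 37°C, 5% CO₂. MTT (5 mg/ml in PBS) for 4 h after a PBS wash, formazan dissolved in isopropanol, read at 405 nm. Viability expressed as % of untreated cells; IC₅₀ taken from at least three independent dose-response curves.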

HaCaT = experiment: Antiproliferative activity against human HaCaT cells assessed as cell growth inhibition after 72 hrs by MTT assay; type: functional, cell-based; in short: as §1
[3] = Antiproliferative activity against human HGF assessed as cell growth inhibition at 30 uM after 72 hrs by MTT assay; conditions: HGF cells, read-out: GI
In short: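 Gingival fibroblasts were grown from healthy-donor biopsies of permanent molars in DMEM/F12 with 10% FCS, then seeded at 1x10⁴ cells/well. After 24 h, cells were treated for 72 h at 37°C, 5% CO₂. Read-out was MTT with isopropanol solubilization at 405 nm, expressed as % of untreated cells.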

[4] = molecular target: T1, Epidermal growth factor receptor (Homo sapiens, UniProt P00533); experiment: Inhibition of EGFR-TK in human A431 cell lysate assessed as reduction in EGF stimulated kinase activity at 20 uM after 60 mins using biotinylated peptide substrate by ELISA; type: cell-free; conditions: A-431
T1 sequence (P00533 whole entry): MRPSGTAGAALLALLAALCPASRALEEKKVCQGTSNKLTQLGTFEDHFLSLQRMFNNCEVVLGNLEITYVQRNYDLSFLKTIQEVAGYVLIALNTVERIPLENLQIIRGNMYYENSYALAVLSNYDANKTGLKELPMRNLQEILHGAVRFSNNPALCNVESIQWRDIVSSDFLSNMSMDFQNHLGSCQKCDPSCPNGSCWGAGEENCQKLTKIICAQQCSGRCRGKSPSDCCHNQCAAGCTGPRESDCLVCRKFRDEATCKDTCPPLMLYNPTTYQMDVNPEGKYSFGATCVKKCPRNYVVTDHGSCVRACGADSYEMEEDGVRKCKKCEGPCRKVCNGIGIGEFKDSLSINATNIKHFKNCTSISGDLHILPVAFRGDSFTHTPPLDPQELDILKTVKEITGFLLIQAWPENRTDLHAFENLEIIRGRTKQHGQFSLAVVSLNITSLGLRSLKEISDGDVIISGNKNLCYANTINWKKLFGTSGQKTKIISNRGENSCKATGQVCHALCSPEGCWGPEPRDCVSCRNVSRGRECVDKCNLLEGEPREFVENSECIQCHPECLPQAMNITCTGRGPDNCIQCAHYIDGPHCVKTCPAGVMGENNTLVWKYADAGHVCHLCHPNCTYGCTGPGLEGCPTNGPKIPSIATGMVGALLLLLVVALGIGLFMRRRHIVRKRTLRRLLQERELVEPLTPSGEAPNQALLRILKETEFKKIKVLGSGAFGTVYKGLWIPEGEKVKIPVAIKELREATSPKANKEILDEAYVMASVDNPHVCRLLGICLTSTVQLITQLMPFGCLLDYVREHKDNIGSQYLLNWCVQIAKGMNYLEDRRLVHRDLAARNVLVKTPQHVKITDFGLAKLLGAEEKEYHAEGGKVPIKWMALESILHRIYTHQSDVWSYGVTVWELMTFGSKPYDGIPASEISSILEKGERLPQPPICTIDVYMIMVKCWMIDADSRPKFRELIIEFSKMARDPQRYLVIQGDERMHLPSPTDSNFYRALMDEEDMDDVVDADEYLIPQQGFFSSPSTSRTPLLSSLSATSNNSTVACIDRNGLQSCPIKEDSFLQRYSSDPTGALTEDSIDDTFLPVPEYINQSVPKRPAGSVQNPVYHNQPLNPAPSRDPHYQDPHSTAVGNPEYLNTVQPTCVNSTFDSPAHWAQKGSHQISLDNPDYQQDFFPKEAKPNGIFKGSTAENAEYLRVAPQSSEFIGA
In short: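 A431 cells seeded at 4x10⁶ per 100-mm dish and stimulated with EGF (100 nM) for 60 min with or without compound. Tyrosine kinase activity in lysates measured by direct colorimetric ELISA using a biotinylated peptide substrate and an anti-phosphotyrosine-HRP antibody.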

[5] = molecular target: T1, Epidermal growth factor receptor; experiment: Inhibition of EGFR-TK in human A431 cell lysate assessed as reduction in EGF stimulated kinase activity after 60 mins using biotinylated peptide substrate by ELISA; type: cell-based, A-431
[6] = molecular target: T1, Epidermal growth factor receptor; conditions: A-431, 2 uM
A-431 [7] = experiment: Effect on total Akt levels in human A431 cells after 2 hrs by ELISA analysis; type: cell-based; conditions: a-431, 2 h
[8] = Chemical stability of the compound in phosphate buffer assessed as degradation at 2 uM at pH 7.2 after 0.5 to 24 hrs by HPLC analysis; type: physicochemical; conditions: pH 7.2, 2 µM
In short: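 Test solutions (2 µM) made from a 1 mg/mL DMSO stock diluted into pH 7.2 phosphate buffer and held at 37°C. Aliquots analysed by HPLC with diode-array detection on a phenyl-hexyl column at 0, 0.5, 2, 4 and 24 h.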

[9] = molecular target: T1, Epidermal growth factor receptor; conditions: A-431, 10 uM

SMILES | Activity (A-431 [1]) | IC50 (A-431 [2]) | IC50 (HaCaT) | inhibition at 72 h, 30 µM [3] | inhibition [4] | other results
C=CC(=O)Nc1ccc2ncnc(Nc3cccc(Br)c3)c2c1 | 48% | – | – | – | – | –
O=C(CCCN=C=S)Nc1ccc2ncnc(Nc3cccc(Br)c3)c2c1 | – | 17.1 µM | 16.3 µM | < 50% | < 50% | –
O=C(CCCCCCN=C=S)Nc1ccc2ncnc(Nc3cccc(Br)c3)c2c1 | – | 16.1 µM | 17.3 µM | – | < 50% | –
O=C(CCN=C=S)Nc1ccc2ncnc(Nc3cccc(Br)c3)c2c1 | – | 17.1 µM | 18.9 µM | – | < 50% | –
Nc1ccc2ncnc(Nc3cccc(Br)c3)c2c1 | – | 11.1 µM | 14.3 µM | < 50% | – | –
CC[C@@]1(O)C(=O)OCc2c1cc1n(c2=O)Cc2cc3ccccc3nc2-1 [CAMPTOTHECIN] | 65% | – | – | – | – | –
C[S+]([O-])CCCCN=C=S (centres undefined) [SULFORAPHANE] | – | 15.8 µM | – | – | – | IC50 [5]: 9 µM
O=C(CCCCN=C=S)Nc1ccc2ncnc(Nc3cccc(Br)c3)c2c1 | – | 16.3 µM | 18.2 µM | – | < 50% | –
S=C=Nc1ccc2ncnc(Nc3cccc(Br)c3)c2c1 | 40% | 2.04 µM | 2.62 µM | < 50% | – | inhibition [6]: Active; IC50 [5]: 0.88 µM; Activity (A-431 [7]): Non-toxic; Stability [8]: Stable; inhibition [9]: 89%
O=C(CCCCCN=C=S)Nc1ccc2ncnc(Nc3cccc(Br)c3)c2c1 | – | 14.4 µM | 16.5 µM | < 50% | < 50% | Stability [8]: Stable
